ChEMBL document CHEMBL3612038, “N-Alkyl/aryl-4-(3-substituted-3-phenylpropyl)piperazine-1-carbothioamide as dual-action vaginal microbicides with reverse transcriptase inhibition” (Eur J Med Chem, 2015)
In brackets after ≈: the same amount, converted by molar mass.

Experiments:
Trichomonas vaginalis [1] = test: Anti-trichomonas activity against MTZ-resistant Trichomonas vaginalis incubated for 3 to 48 hrs by trypan blue exclusion assay; format: functional
Summary of the method: (§1)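 Trichomonas vaginalis trophozoites (5 × 10^4/L as printed) in TYM medium; DMSO stocks (100.0 mg/mL) serially diluted in TYM to 0.1 mg/mL, DMSO/TYM vehicle controls. Anaerobic incubation at 37 °C; viability checked 3–48 h by microscopy (200×) with trypan blue exclusion. MIC = lowest concentration killing all cells within 48 h.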

Trichomonas vaginalis [2] = test: Anti-trichomonas activity against MTZ-susceptible Trichomonas vaginalis incubated for 3 to 48 hrs by trypan blue exclusion assay; format: functional; summary of the method: as §1
Trichomonas vaginalis [3] = test: Resistance index, ratio of MIC for MTZ-resistant Trichomonas vaginalis to MIC for MTZ-susceptible Trichomonas vaginalis; format: functional
Cryptococcus neoformans = test: Antifungal activity against Cryptococcus neoformans incubated for 48 hrs by broth micro-dilution method; format: functional
Summary of the method: (§2)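 Broth microdilution per NCCLS guidelines in RPMI 1640 buffered with MOPS; starting inoculum 1–5 × 10^3 CFU/mL; plates incubated at 35 °C, MIC read after 48 h.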

[4] = tested on: Trichophyton mentagrophytes; test: Antifungal activity against Trichophyton mentagrophytes incubated for 48 hrs by broth micro-dilution method; format: functional; summary of the method: as §2
Candida albicans = test: Antifungal activity against Candida albicans incubated for 48 hrs by broth micro-dilution method; format: functional; summary of the method: as §2
Candida parapsilosis = test: Antifungal activity against Candida parapsilosis ATCC 22019 incubated for 48 hrs by broth micro-dilution method; format: functional; details: Lodderomyces parapsilosis, ATCC 22019, 48 h; summary of the method: as §2
Aspergillus fumigatus = test: Antifungal activity against Aspergillus fumigatus incubated for 48 hrs by broth micro-dilution method; format: functional; summary of the method: as §2
Sporothrix schenckii = test: Antifungal activity against Sporothrix schenckii incubated for 48 hrs by broth micro-dilution method; format: functional; summary of the method: as §2
[5] = Spermicidal activity in liquefied human semen assessed as reduction in motile spermatozoa incubated at 37 degC for 30 mins; format: functional, Sperm; details: for minimal effective concentration: Homo sapiens, Sperm, Semen, 0.5 h, read-out: MEC
Summary of the method: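 Compounds dissolved in minimal DMSO, diluted with 0.85% saline to 1.0% test solution; liquefied human semen mixed 1:5 with test solution, vortexed 10 s; motile sperm scored by phase-contrast microscopy over 60 s in five fields. MEC = lowest concentration immobilizing 100% of sperm, still immotile after dilution with nutrient medium.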

[6] = target: Human immunodeficiency virus type 1 reverse transcriptase (Human immunodeficiency virus 1) (UniProt Q72547); test: Inhibition of HIV1 reverse transcriptase at 100 ug/ml incubated for 1 hr by ELISA method
Summary of the method: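 Non-radioactive colorimetric ELISA: template/primer with dNTPs plus HIV-1 RT in lysis buffer ± compound (100 µg/mL), 1 h at 37 °C; RT-free buffer as negative control, nevirapine as positive control. Product captured on streptavidin plate 1 h at 37 °C, detected with anti-DIG-POD and ABTS, OD 405 nm.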

[7] = Effect on Lactobacillus jensenii ATCC 25258 62G assessed as effect on microbial proliferation at 200 ug/ml incubated for 24 hrs
Summary of the method: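 L. jensenii ATCC 25258 (strain 62G) in 6% Rogosa SL broth with 0.132% acetic acid; serial compound dilutions or vehicle in triplicate, ~1000 CFU per well, 24 h at 37 °C, humidified 5% CO2; growth read as OD610, expressed relative to control = 100.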

HeLa = test: Cytotoxicity against human HeLa cells assessed as reduction in cell viability at 200 ug/ml incubated for 24 hrs by MTT assay; format: cell-based
Summary of the method: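 HeLa cells seeded at 5 × 10^4 per well, exposed 24 h to compound dilutions in culture medium or vehicle control; MTT (5 mg/mL in pH 7.4 buffer) added, formazan dissolved in DMSO, absorbance read at 540 nm.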

Compound: Cc1ncc([N+](=O)[O-])n1CCO [METRONIDAZOLE]
- MIC (Trichomonas vaginalis [1]): 293 µM (≈ 50.1 µg/mL)
- MIC (Trichomonas vaginalis [2]): 19.7 µM (≈ 3.37 µg/mL)
- Ratio (Trichomonas vaginalis [3]): 15

Compound: OC(Cn1cncn1)(Cn1cncn1)c1ccc(F)cc1F [FLUCONAZOLE]
- MIC (Cryptococcus neoformans): 6.53 µM (≈ 2 µg/mL)
- MIC [4]: > 81.2 µM
- MIC (Candida albicans): 3.26 µM (≈ 0.998 µg/mL)
- MIC (Candida parapsilosis): 6.53 µM (≈ 2 µg/mL)
- MIC (Aspergillus fumigatus): > 81.2 µM
- MIC (Sporothrix schenckii): 6.53 µM (≈ 2 µg/mL)

Compound: OC(CCN1CCN(C(=S)NC2CCCCC2)CC1)c1ccccc1 (stereo not drawn)
- MEC [5]: 1%
- minimal effective concentration [5]: 27700 µM
- MIC (Trichomonas vaginalis [1]): 174 µM (≈ 62.8 µg/mL)
- MIC (Cryptococcus neoformans): > 81.2 µM
- MIC [4]: > 81.2 µM
- inhibition [6]: 24.3%
- MIC (Candida albicans): > 81.2 µM
- MIC (Candida parapsilosis): > 81.2 µM
- MIC (Aspergillus fumigatus): > 81.2 µM
- MIC (Sporothrix schenckii): > 81.2 µM
- MIC (Trichomonas vaginalis [2]): 173 µM (≈ 62.6 µg/mL)
- Activity [7]: Non-toxic
- Ratio (Trichomonas vaginalis [3]): 2
- Activity (HeLa): Non-toxic

Compound: FC(F)(F)c1ccc(OC(CCN2CCN(C(=S)NCCc3ccccc3)CC2)c2ccccc2)cc1 (stereo not drawn)
- MEC [5]: >1%
- minimal effective concentration [5]: > 19000 µM
- MIC (Trichomonas vaginalis [1]): 118 µM (≈ 62.5 µg/mL)
- MIC (Cryptococcus neoformans): > 81.2 µM
- MIC [4]: > 81.2 µM
- inhibition [6]: 38.4%
- MIC (Candida albicans): > 81.2 µM
- MIC (Candida parapsilosis): > 81.2 µM
- MIC (Aspergillus fumigatus): > 81.2 µM
- MIC (Sporothrix schenckii): > 81.2 µM
- MIC (Trichomonas vaginalis [2]): 47.3 µM (≈ 25 µg/mL)
- Activity [7]: Non-toxic
- Ratio (Trichomonas vaginalis [3]): 2
- Activity (HeLa): Non-toxic

Compound: O=C(CCN1CCN(C(=S)Nc2ccccc2)CC1)c1ccccc1
- MEC [5]: 0.1%
- minimal effective concentration [5]: 2830 µM
- MIC (Trichomonas vaginalis [1]): 354 µM (≈ 125 µg/mL)
- MIC (Cryptococcus neoformans): 17.6 µM (≈ 6.22 µg/mL)
- MIC [4]: 17.6 µM (≈ 6.22 µg/mL)
- inhibition [6]: 49.2%
- MIC (Candida albicans): > 81.2 µM
- MIC (Candida parapsilosis): > 81.2 µM
- MIC (Aspergillus fumigatus): > 81.2 µM
- MIC (Sporothrix schenckii): > 81.2 µM
- MIC (Trichomonas vaginalis [2]): 88.5 µM (≈ 31.3 µg/mL)
- Activity [7]: Non-toxic
- Ratio (Trichomonas vaginalis [3]): 2
- Activity (HeLa): Non-toxic

Compound: OC(CCN1CCN(C(=S)NCCc2ccccc2)CC1)c1ccccc1 (stereo not drawn)
- MEC [5]: 0.1%
- minimal effective concentration [5]: 2610 µM
- MIC (Trichomonas vaginalis [1]): 163 µM (≈ 62.6 µg/mL)
- MIC (Cryptococcus neoformans): > 81.2 µM
- MIC [4]: > 81.2 µM
- inhibition [6]: 45.3%
- MIC (Candida albicans): > 81.2 µM
- MIC (Candida parapsilosis): > 81.2 µM
- MIC (Aspergillus fumigatus): > 81.2 µM
- MIC (Sporothrix schenckii): > 81.2 µM
- MIC (Trichomonas vaginalis [2]): 40.6 µM (≈ 15.6 µg/mL)
- Activity [7]: Non-toxic
- Ratio (Trichomonas vaginalis [3]): 4
- Activity (HeLa): Non-toxic

Compound: CCCCNC(=S)N1CCN(CCC(O)c2ccccc2)CC1 (stereo not drawn)
- MEC [5]: 0.05%
- minimal effective concentration [5]: 1490 µM
- MIC (Trichomonas vaginalis [1]): 187 µM (≈ 62.6 µg/mL)
- MIC (Cryptococcus neoformans): > 81.2 µM
- MIC [4]: > 81.2 µM
- inhibition [6]: 29.1%
- MIC (Candida albicans): > 81.2 µM
- MIC (Candida parapsilosis): > 81.2 µM
- MIC (Aspergillus fumigatus): > 81.2 µM
- MIC (Sporothrix schenckii): > 81.2 µM
- MIC (Trichomonas vaginalis [2]): 46.4 µM (≈ 15.6 µg/mL)
- Activity [7]: Non-toxic
- Ratio (Trichomonas vaginalis [3]): 4
- Activity (HeLa): Non-toxic

Compound: O=C(CCN1CCN(C(=S)NCCc2ccccc2)CC1)c1ccccc1
- MEC [5]: 0.01%
- minimal effective concentration [5]: 260 µM
- MIC (Trichomonas vaginalis [1]): 164 µM (≈ 62.6 µg/mL)
- MIC (Cryptococcus neoformans): > 81.2 µM
- MIC [4]: > 81.2 µM
- inhibition [6]: 50.2%
- MIC (Candida albicans): > 81.2 µM
- MIC (Candida parapsilosis): > 81.2 µM
- MIC (Aspergillus fumigatus): > 81.2 µM
- MIC (Sporothrix schenckii): > 81.2 µM
- MIC (Trichomonas vaginalis [2]): 40.8 µM (≈ 15.6 µg/mL)
- Activity [7]: Non-toxic
- Ratio (Trichomonas vaginalis [3]): 2
- Activity (HeLa): Non-toxic
